Laboratory results reported in ChEMBL document CHEMBL3352295, “Neuroprotective Xanthones from the Root Bark of Cudrania tricuspidata” (J Nat Prod, 2014).

Experiments:
[1] = Neuroprotective activity against 6-hydroxydopamine-induced human SH-SY5Y cell death after 24 hrs by MTT assay; type: functional, cell-based
How it was run: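 SH-SY5Y cells seeded at 2 × 10^4 cells/well, grown 24 h, then exposed to 100 μM 6-OHDA together with test compounds (at least four concentrations) for 24 h. Viability by MTT (0.5 mg/mL in PBS, 37 °C, 4 h), formazan dissolved in DMSO, absorbance 540 nm. EC50 = half-maximal protection, from semilog concentration–effect plot; triplicate, mean ± SD; curcumin positive control.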

SH-SY5Y = assay: Ratio of curcumin EC50 to compound EC50 for neuroprotective activity against 6-hydroxydopamine-induced human SH-SY5Y cell death after 24 hrs by MTT assay; type: functional
How it was run: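 SH-SY5Y cells seeded at 2 × 10^4 cells/well and grown 24 h. Cells then received 100 μM 6-OHDA together with test samples at ≥4 concentrations for a further 24 h. Viability was read by MTT (0.5 mg/mL in PBS, 37 °C, 4 h), with formazan dissolved in DMSO and read at 540 nm. EC50 (half-maximal protection) was taken from semilog plots, triplicate, mean ± SD. Curcumin was the reference.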

| Compound | EC50 [1] [µM] | Ratio EC50 (SH-SY5Y) |
| --- | --- | --- |
| CC(C)=CCc1c2c(c(O)c3c(=O)c4ccc(O)c(O)c4oc13)C(C)(C)C(C)O2 (stereo not given) | 3 |  |
| CC1(C)C=Cc2c(cc(O)c3c(=O)c4cc(O)ccc4oc23)O1 [NIGROLINEAXANTHONE F] | 15.5 |  |
| C=CC(C)(C)c1c(O)cc(O)c2c(=O)c3ccc(O)c(OC)c3oc12 | 0.7 | 7 |
| C=CC(C)(C)c1c(O)cc(O)c2c(=O)c3c(cc(O)c4oc(C(=C)C)cc43)oc12 | 0.8 | 7 |
| C=CC(C)(C)c1c(O)cc2oc3c(CC=C(C)C)c(O)c(O)cc3c(=O)c2c1O [CUDRAXANTHONE L] | 8.2 |  |
| C=CC(C)(C)c1c(OC)cc(O)c2c(=O)c3c(CC(O)C(=C)C)c(O)c(O)cc3oc12 (stereo not given) | 2.3 |  |
| COc1cc(/C=C/C(=O)CC(=O)/C=C/c2ccc(O)c(OC)c2)ccc1O [CURCUMIN] | 6 |  |
| CC1Oc2cc3oc4c5c(c(O)cc4c(=O)c3c(O)c2C1(C)C)OC(C)(C)C(O)C5 (stereo not given) | 2.2 |  |
| C=CC(C)(C)c1c(O)cc(O)c2c(=O)c3c(CC(=O)C(=C)C)c(OC)c(O)cc3oc12 | 7.2 |  |
| CC1(C)C=Cc2c(cc(O)c3c(=O)c4cccc(O)c4oc23)O1 | 5.1 |  |
| CC1(C)C=Cc2c(cc(O)c3c(=O)c4c5c(ccc4oc23)OC(C)(C)C=C5)O1 | 4.5 |  |
| C=CC(C)(C)c1c(O)cc(O)c2c(=O)c3c(CC(O)C(=C)C)c(O)c(O)cc3oc12 (stereo not given) | 16.6 |  |
| CC(C)=CCc1c(O)c(O)cc2c(=O)c3c4c(c(O)cc3oc12)C(C)(C)C(C)O4 (stereo not given) | 2.4 |  |
